# According to ChEMBL document CHEMBL1158972, “New cytotoxic beta-carboline alkaloids from the marine bryozoan, Cribricellina cribraria” (J Nat Prod, 1991):
# Calls of active or inactive are those of the source. The rule behind the calls is not given here.
# Experiments:
# Bacillus subtilis = test: Antimicrobial activity against Bacillus subtilis assessed per disk; format: functional
# Amorphotheca resinae [1] = test: Antimicrobial activity against Cladosporium resinae assessed per disk; format: functional
# P388 = test: Cytotoxicity against mouse P388 cells; format: functional, cell-based
# Summary of the method: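 P-388 leukemia line (ATCC CCL 46). The value is the sample concentration, in ng/ml, that reduces cell growth by 50%.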
# Human alphaherpesvirus 1 [2] = test: Antiviral activity against Herpes simplex virus (type 1 / strain F) ATCC VR 733 in african green monkey BSC1 cells assessed as excess radius from disk edge at 1 ug/disk; format: functional, organism-based; conditions: BSC-1
# Summary of the method: (§1)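 Disc assay of herpes simplex type I (strain F, ATCC VR 733) on a BSC cell line (ATCC CCL 26). The antiviral zone is scored as excess radius from the disc edge: 2+ = 2-4 mm, 3+ = 4-6 mm, ww = zone over the whole well.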
# Candida albicans = test: Antimicrobial activity against Candida albicans assessed per disk; format: functional
# [3] = Cytotoxicity against african green monkey BSC1 cells at 1 ug/disk; format: cell-based; conditions: chlorocebus aethiops, bsc-1
# Summary of the method: (§2)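 Cytotoxic zone around the disc on a BSC monolayer (ATCC CCL 26), scored as excess radius beyond the disc edge: 2+ = 2-4 mm, 3+ = 4-6 mm, ww = zone over the whole well.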
# [4] = test system: Trichophyton mentagrophytes; test: Antimicrobial activity against Trichophyton mentagrophytes assessed per disk; format: functional
# [5] = Cytotoxicity against african green monkey BSC1 cells at 5 ug/disk; format: cell-based; conditions: chlorocebus aethiops, bsc-1; summary of the method: as §2
# Escherichia coli = test: Antimicrobial activity against Escherichia coli assessed per disk; format: functional
# [6] = Cytotoxicity against african green monkey BSC1 cells at 2 ug/disk; format: cell-based; conditions: chlorocebus aethiops, bsc-1; summary of the method: as §2
# [7] = Cytotoxicity against african green monkey BSC1 cells at 20 ug/disk; format: cell-based; conditions: chlorocebus aethiops, bsc-1; summary of the method: as §2
# Pseudomonas aeruginosa = test: Antimicrobial activity against Pseudomonas aeruginosa assessed per disk; format: functional
# Human alphaherpesvirus 1 [8] = test: Antiviral activity against Herpes simplex virus (type 1 / strain F) ATCC VR 733 in african green monkey BSC1 cells assessed as excess radius from disk edge at 5 ug/disk; format: functional, BSC-1; conditions: Human alphaherpesvirus 1, Strain F ATCC VR 733; read-out: IZ; summary of the method: as §1
# Human alphaherpesvirus 1 [9] = test: Antiviral activity against Herpes simplex virus (type 1 / strain F) ATCC VR 733 in african green monkey BSC1 cells assessed as excess radius from disk edge at 20 ug/disk; format: functional, organism-based; conditions: BSC-1; summary of the method: as §1
# Poliovirus 1 [10] = test: Antiviral activity against Polio virus 1 Pfizer vaccine in african green monkey BSC1 cells assessed as excess radius from disk edge at 20 ug/disk; format: functional, organism-based; conditions: BSC-1
# Summary of the method: (§3)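 Disc assay on BSC cell monolayers (ATCC CCL 26) infected with the Pfizer vaccine strain of poliovirus, with the virus grown on BSC cells. Scored by the radius of the antiviral/cytotoxic zone beyond the disc edge: 2+ = 2-4 mm, 3+ = 4-6 mm, ww = zone over the whole well.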
# [11] = test system: Trichophyton mentagrophytes; test: Antimicrobial activity against Trichophyton mentagrophytes at 100 units; format: functional, organism-based
# Amorphotheca resinae [12] = test: Antimicrobial activity against Cladosporium resinae at 100 units; format: functional, organism-based
# [13] = Cytotoxicity against african green monkey BSC1 cells at 0.5 ug/disk; format: cell-based; conditions: chlorocebus aethiops, bsc-1; summary of the method: as §2
# Human alphaherpesvirus 1 [14] = test: Antiviral activity against Herpes simplex virus (type 1 / strain F) ATCC VR 733 in african green monkey BSC1 cells assessed as excess radius from disk edge at 0.5 ug/disk; format: functional, BSC-1; conditions: Human alphaherpesvirus 1, Strain F ATCC VR 733; read-out: IZ; summary of the method: as §1
# [15] = Cytotoxicity against african green monkey BSC1 cells at 0.4 ug/disk; format: cell-based; conditions: chlorocebus aethiops, bsc-1; summary of the method: as §2
# Human alphaherpesvirus 1 [16] = test: Antiviral activity against Herpes simplex virus (type 1 / strain F) ATCC VR 733 in african green monkey BSC1 cells assessed as excess radius from disk edge at 0.4 ug/disk; format: functional, organism-based; conditions: BSC-1; summary of the method: as §1
# Human alphaherpesvirus 1 [17] = test: Antiviral activity against Herpes simplex virus (type 1 / strain F) ATCC VR 733 in african green monkey BSC1 cells assessed as excess radius from disk edge at 2 ug/disk; format: functional, BSC-1; conditions: Human alphaherpesvirus 1, Strain F ATCC VR 733; read-out: IZ; summary of the method: as §1
# Human alphaherpesvirus 1 [18] = test: Antiviral activity against Herpes simplex virus (type 1 / strain F) ATCC VR 733 in african green monkey BSC1 cells assessed as excess radius from disk edge at 40 ug/disk; format: functional, BSC-1; conditions: Human alphaherpesvirus 1, Strain F ATCC VR 733; read-out: IZ; summary of the method: as §1
# [19] = Cytotoxicity against african green monkey BSC1 cells at 40 ug/disk; format: cell-based; conditions: chlorocebus aethiops, bsc-1; summary of the method: as §2
# Human alphaherpesvirus 1 [20] = test: Antiviral activity against Herpes simplex virus (type 1 / strain F) ATCC VR 733 in african green monkey BSC1 cells assessed as excess radius from disk edge at 10 ug/disk; format: functional, organism-based; conditions: BSC-1; summary of the method: as §1
# [21] = Cytotoxicity against african green monkey BSC1 cells at 10 ug/disk; format: cell-based; conditions: chlorocebus aethiops, bsc-1; summary of the method: as §2
# Poliovirus 1 [22] = test: Antiviral activity against Polio virus 1 Pfizer vaccine in african green monkey BSC1 cells assessed as excess radius from disk edge at 0.4 ug/disk; format: functional, organism-based; conditions: BSC-1; summary of the method: as §3
# Poliovirus 1 [23] = test: Antiviral activity against Polio virus 1 Pfizer vaccine in african green monkey BSC1 cells assessed as excess radius from disk edge at 0.5 ug/disk; format: functional, BSC-1; conditions: Enterovirus C; read-out: IZ; summary of the method: as §3
Molecule,MIC (Bacillus subtilis) [µg],MIC (Amorphotheca resinae [1]) [µg],IC50 (P388) [µg/mL],MIC (Candida albicans) [µg],MIC [4] [µg],MIC (Escherichia coli) [µg],MIC (Pseudomonas aeruginosa) [µg],inhibition zone (IZ) (Human alphaherpesvirus 1 [9]),inhibition zone (IZ) [7],inhibition zone (IZ) (Poliovirus 1 [10]),also measured
C=Cc1nccc2c1[nH]c1c(OC(C)=O)cccc12,7.5,>60,0.65,15,0.9,>60,>60,–,–,–,inhibition zone (IZ) (Human alphaherpesvirus 1 [2]): inactive; inhibition zone (IZ) [3]: Not Active; inhibition zone (IZ) [5]: 2 mm; inhibition zone (IZ) [6]: Active; Activity [7]: Active; zone of inhibition at 5 µg/disc (Human alphaherpesvirus 1 [8]): 1 mm
CCCc1nccc2c1[nH]c1ccccc12,>120,>120,25,>120,15,>120,>60,inactive,Not Active,–,–
Cc1nccc2c1[nH]c1ccccc12 [HARMAN],7.5,15,25,1.9,3.7,60,>60,inactive,Not Active,inactive,–
CCc1nccc2c1[nH]c1ccccc12,7.5,30,25,1.9,1.9,>120,>60,inactive,Not Active,inactive,–
NYSTATIN,–,–,–,–,–,–,–,–,–,–,inhibition zone (IZ) [11]: 4 mm; inhibition zone (IZ) (Amorphotheca resinae [12]): 12 mm
C=Cc1nccc2c1[nH]c1ccccc12,1.9,0.9,0.1,1.9,0.1,30,>60,–,–,–,inhibition zone (IZ) [13]: 2 mm; zone of inhibition at 0.5 µg/disc (Human alphaherpesvirus 1 [14]): 1 mm; inhibition zone (IZ) [6]: Active; inhibition zone (IZ) [15]: Not Active; inhibition zone (IZ) (Human alphaherpesvirus 1 [16]): inactive
CC1NC(C(=O)O)Cc2c1[nH]c1ccccc21 (stereo unspecified),>60,>60,> 125,>60,>60,>60,>60,inactive,Not Active,inactive,–
C=Cc1nccc2c1[nH]c1c(OC)cccc12,7.5,15,0.1,7.5,0.45,>60,>60,–,–,–,inhibition zone (IZ) [13]: 1 mm; zone of inhibition at 0.5 µg/disc (Human alphaherpesvirus 1 [14]): 1 mm; inhibition zone (IZ) [6]: 2 mm; inhibition zone (IZ) [15]: Not Active; zone of inhibition at 2 µg/disc (Human alphaherpesvirus 1 [17]): 1 mm; inhibition zone (IZ) (Human alphaherpesvirus 1 [16]): inactive
COC(=O)C1Cc2c([nH]c3ccccc23)C(C)N1 (stereo unspecified),>60,>60,120,7.5,>60,>60,>60,inactive,Not Active,inactive,–
CCCCCCc1nccc2c1[nH]c1ccccc12,>60,7.5,9,>60,1.9,>60,>60,–,–,–,zone of inhibition at 40 µg/disc (Human alphaherpesvirus 1 [18]): 1 mm; inhibition zone (IZ) [19]: 1 mm; inhibition zone (IZ) (Human alphaherpesvirus 1 [20]): inactive; inhibition zone (IZ) [21]: 1 mm
CCc1nccc2c1[nH]c1c(O)cccc12,30,>60,> 12.5,30,30,30,>60,inactive,Not Active,inactive,–
CC(C)c1nccc2c1[nH]c1ccccc12,7.5,15,13,1.9,0.45,>120,>60,inactive,Not Active,–,–
CCc1nccc2c1[nH]c1c(OC)cccc12,>60,>60,> 12.5,7.5,7.5,>60,>60,inactive,Not Active,inactive,–
C=Cc1nccc2c1[nH]c1c(O)cccc12,7.5,3.7,–,15,0.45,>60,>60,–,–,–,inhibition zone (IZ) [13]: 2 mm; inhibition zone (IZ) (Poliovirus 1 [22]): inactive; zone of inhibition at 0.5 µg/disc (Human alphaherpesvirus 1 [14]): 1 mm; inhibition zone (IZ) [6]: Active; zone of inhibition at 0.5 µg/disc (Poliovirus 1 [23]): 1 mm; inhibition zone (IZ) [15]: Not Active; inhibition zone (IZ) (Human alphaherpesvirus 1 [16]): inactive
c1ccc2c(c1)[nH]c1cnccc12 [NORHARMANE],7.5,15,25,1.9,0.9,3.7,>60,inactive,Not Active,inactive,–
CCc1ncc(S(C)(=O)=O)c2c1[nH]c1ccccc12,30,>60,> 12.5,>60,30,>60,>60,inactive,Not Active,–,–
